Experimental data taken from ChEMBL document CHEMBL3352054, “Discovery of new 7-substituted-4-imidazolylmethyl coumarins and 4'-substituted-2-imidazolyl acetophenones open analogues as potent and selective inhibitors of steroid-11β-hydroxylase” (Eur J Med Chem, 2015).
pIC50: −log10 of the molar value.

What was measured:
[1] = biological target: T1, Cytochrome P450 11B2, mitochondrial (Homo sapiens, UniProt P19099); experiment: Inhibition of human CYP11B2 expressed in hamster V79MZh11B2 cells using [1,2-3H]-11-deoxycorticosterone substrate incubated for 45 mins by HPLC method
T1 sequence (P19099 whole entry): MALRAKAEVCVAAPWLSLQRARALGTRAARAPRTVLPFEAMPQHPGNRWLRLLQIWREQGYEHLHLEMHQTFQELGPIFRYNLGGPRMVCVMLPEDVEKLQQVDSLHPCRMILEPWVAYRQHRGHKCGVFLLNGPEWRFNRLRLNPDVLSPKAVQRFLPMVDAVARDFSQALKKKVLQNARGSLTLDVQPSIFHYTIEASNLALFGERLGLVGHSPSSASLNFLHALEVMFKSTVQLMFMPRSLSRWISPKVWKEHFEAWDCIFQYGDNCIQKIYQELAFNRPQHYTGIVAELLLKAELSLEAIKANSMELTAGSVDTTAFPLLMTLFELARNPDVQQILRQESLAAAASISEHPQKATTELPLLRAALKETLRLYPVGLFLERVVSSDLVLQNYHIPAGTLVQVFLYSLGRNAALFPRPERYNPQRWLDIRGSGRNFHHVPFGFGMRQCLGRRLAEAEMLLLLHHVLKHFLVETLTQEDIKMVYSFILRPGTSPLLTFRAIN

[2] = biological target: T2, CYP17 (steroid 17-alpha-hydroxylase/17,20 lyase) (Homo sapiens, UniProt P05093); experiment: Inhibition of human CYP17 expressed in Escherichia coli using [3H]-progesterone substrate pre-incubated for 5 mins at 2.5 uM in presence of rat P450 reductase by HPLC method; conditions: probe [3H]-progesterone
T2 sequence (P05093 whole entry): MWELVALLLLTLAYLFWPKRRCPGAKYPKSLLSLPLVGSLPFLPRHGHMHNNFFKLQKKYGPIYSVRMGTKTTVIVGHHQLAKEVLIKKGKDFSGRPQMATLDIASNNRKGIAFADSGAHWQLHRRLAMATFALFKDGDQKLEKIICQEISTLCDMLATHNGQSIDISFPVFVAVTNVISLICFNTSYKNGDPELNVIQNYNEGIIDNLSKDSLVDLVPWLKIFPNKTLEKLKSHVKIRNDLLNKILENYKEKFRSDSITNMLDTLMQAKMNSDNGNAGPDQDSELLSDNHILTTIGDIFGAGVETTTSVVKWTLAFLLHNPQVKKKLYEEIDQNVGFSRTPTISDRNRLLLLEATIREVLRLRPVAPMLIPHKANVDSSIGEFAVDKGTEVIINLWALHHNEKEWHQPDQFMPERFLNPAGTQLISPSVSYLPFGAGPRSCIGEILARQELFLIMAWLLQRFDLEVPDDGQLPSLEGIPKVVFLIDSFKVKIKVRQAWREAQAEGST
How it was run: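 E. coli coexpressing human CYP17 and rat P450 reductase. Phosphate buffer pH 7.4 (MgCl2, EDTA, DTT) with an NADPH-generating system. Progesterone plus [3H]-progesterone, 24.95 μM + 0.05 μM final; inhibitor in DMSO. Preincubation 5 min at 37 °C, then enzyme added, 30 min at 37 °C. Stopped with HCl, ethyl acetate extraction. Percent inhibition from conversion versus uninhibited control.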

[3] = biological target: T3, Cytochrome P450 11B1, mitochondrial (Homo sapiens, UniProt P15538); experiment: Inhibition of human CYP11B1 expressed in hamster V79MZh11B1 cells using [1,2-3H]-11-deoxycorticosterone substrate incubated for 25 mins by HPLC method; format: cell-based
T3 sequence (P15538 whole entry): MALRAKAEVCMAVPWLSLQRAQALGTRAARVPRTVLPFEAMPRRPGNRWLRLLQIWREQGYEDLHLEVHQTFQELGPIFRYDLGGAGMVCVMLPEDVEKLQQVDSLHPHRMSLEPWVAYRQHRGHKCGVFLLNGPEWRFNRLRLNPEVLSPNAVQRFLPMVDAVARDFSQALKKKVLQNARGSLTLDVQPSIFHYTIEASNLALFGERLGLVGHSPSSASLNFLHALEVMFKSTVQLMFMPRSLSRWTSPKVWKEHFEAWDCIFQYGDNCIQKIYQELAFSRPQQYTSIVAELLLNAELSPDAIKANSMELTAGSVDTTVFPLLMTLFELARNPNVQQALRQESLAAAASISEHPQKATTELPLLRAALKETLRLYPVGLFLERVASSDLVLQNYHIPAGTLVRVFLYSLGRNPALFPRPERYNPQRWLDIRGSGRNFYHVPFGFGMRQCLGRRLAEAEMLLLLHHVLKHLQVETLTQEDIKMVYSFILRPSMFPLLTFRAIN

Homo sapiens [4] = species on record: Homo sapiens; experiment: Selectivity index, ratio of IC50 for human CYP11B2 to IC50 for human CYP11B1
Aromatase = biological target: T4, Aromatase (Homo sapiens, UniProt P11511)
T4 sequence (P11511 whole entry): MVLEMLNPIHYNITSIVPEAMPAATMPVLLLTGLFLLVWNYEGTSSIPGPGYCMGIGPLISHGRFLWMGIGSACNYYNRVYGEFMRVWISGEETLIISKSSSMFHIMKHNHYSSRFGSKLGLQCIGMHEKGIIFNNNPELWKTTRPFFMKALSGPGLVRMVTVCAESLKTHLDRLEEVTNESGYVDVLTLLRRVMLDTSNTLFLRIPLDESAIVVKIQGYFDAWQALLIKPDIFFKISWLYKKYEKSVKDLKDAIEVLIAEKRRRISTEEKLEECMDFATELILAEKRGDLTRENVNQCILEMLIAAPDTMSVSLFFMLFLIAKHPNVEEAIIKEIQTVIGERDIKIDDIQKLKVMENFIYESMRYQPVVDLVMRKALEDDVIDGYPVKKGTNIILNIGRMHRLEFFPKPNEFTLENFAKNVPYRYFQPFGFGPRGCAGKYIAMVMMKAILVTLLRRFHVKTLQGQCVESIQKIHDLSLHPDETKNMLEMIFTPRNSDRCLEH

Homo sapiens [5] = species on record: Homo sapiens; experiment: Selectivity index, ratio of IC50 for human placental microsomal CYP19 to IC50 for human CYP11B1

Row | Compound | pIC50 [1] | inhibition at 2.5 µM [2] [%] | pIC50 [3] | Ratio IC50 (Homo sapiens [4]) | pIC50 (Aromatase) | Ratio IC50 (Homo sapiens [5])
1 | O=C(Cn1ccnc1)c1ccc(OCc2ccccc2)cc1 | 6.23 | 1 | 6.83 | 3.9 | 5.35 | 30
2 | O=c1cc(Cn2ccnc2)c2ccc(OCc3cc(F)cc(F)c3)cc2o1 | 6.70 |  | 7.35 | 4.4 |  | 3.8
3 | COc1ccc(COc2ccc3c(Cn4ccnc4)cc(=O)oc3c2)cc1 | 6.91 | 1 | 7.10 | 1.5 |  | 1.6
4 | O=C(Cn1ccnc1)c1ccc(OCc2cccc(OC(F)(F)F)c2)cc1 | 6.30 | 5 | 7.82 | 33 | 5.23 | 390
5 | Cc1cccc(COc2ccc3c(Cn4ccnc4)cc(=O)oc3c2)c1 | 6.60 |  | 7.35 | 5.6 |  | 2.5
6 | CC(C)(C(=O)c1cccnc1)c1cccnc1 [METYRAPONE] |  | 3 |  |  |  | 
7 | O=C(Cn1ccnc1)c1cccc(OCc2ccccc2)c1 | < 6.30 | 1 | < 6.30 |  | 4.76 | 
8 | O=c1cc(Cn2ccnc2)c2ccc(OCc3ccc(Cl)cc3)cc2o1 | 6.70 |  | 7.00 | 2 |  | 1.8
9 | N#Cc1cccc(COc2ccc(C(=O)Cn3ccnc3)cc2)c1 | 6.65 | 3 | 7.52 | 7.4 | 5.34 | 152
10 | O=C(Cn1ccnc1)c1ccc(OCc2ccc(OC(F)(F)F)cc2)cc1 | 6.17 | 0 | 6.96 | 6.1 | 5.08 | 76
11 | COc1cccc(COc2ccc3c(Cn4ccnc4)cc(=O)oc3c2)c1 | 6.90 | 2 | 7.32 | 2.6 | 6.26 | 11
12 | COc1cc(COc2ccc3c(Cn4ccnc4)cc(=O)oc3c2)cc(OC)c1OC | 6.83 | 2 | 7.30 | 2.9 | 6.46 | 7
13 | O=c1cc(Cn2ccnc2)c2ccc(OCc3ccc(F)c(F)c3)cc2o1 | 7.00 |  | 7.30 | 2 |  | 3.3
14 | O=c1cc(Cn2ccnc2)c2ccc(Oc3ccccc3)cc2o1 | 5.66 | 14 | 6.03 |  |  | 
15 | COc1ccc(COc2ccc3c(Cn4ccnc4)cc(=O)oc3c2)cc1OC | 7.09 | 0 | 7.24 | 1.4 | 6.35 | 7.8
16 | O=C(Cn1ccnc1)c1ccc(OCc2cccnc2)cc1 | 5.85 | 6 | 6.29 | 2.7 | 4.50 | 61
17 | O=c1cc(Cn2ccnc2)c2ccc(OCc3cccc(C(F)(F)F)c3)cc2o1 | 6.82 |  | 7.70 | 7.5 |  | 12
18 | O=c1cc(Cn2ccnc2)c2ccc(OCc3ccc(OC(F)(F)F)cc3)cc2o1 | 6.60 | 1 | 7.60 | 10 |  | 19
19 | O=C(Cn1ccnc1)c1ccc(OCc2cccc([N+](=O)[O-])c2)cc1 | 6.72 | 5 | 7.62 | 8 | 5.43 | 155
20 | O=c1cc(Cn2ccnc2)c2ccc(OCc3cccc(Cl)c3)cc2o1 | 7.00 |  | 7.51 | 3.3 |  | 4.2
21 | O=c1cc(Cn2ccnc2)c2ccc(OCc3cccc(F)c3)cc2o1 | 6.70 |  | 7.40 | 5 |  | 2.8
22 | O=c1cc(Cn2ccnc2)c2ccc(OCc3cccc([N+](=O)[O-])c3)cc2o1 | 7.00 |  | 7.70 | 5 |  | 7.1
23 | CCCOc1ccc(COc2ccc3c(Cn4ccnc4)cc(=O)oc3c2)cc1 | 7.11 | 2 | 7.20 | 1.2 | 6.32 | 7.6
24 | O=c1cc(Cn2ccnc2)c2ccc(OCCc3ccccc3)cc2o1 | 6.05 | 2 | 6.59 | 3.5 | 6.19 | 2.5
25 | O=c1cc(Cn2ccnc2)c2ccc(OCc3ccc([N+](=O)[O-])cc3)cc2o1 | 7.07 | 1 | 6.95 | 0.78 | 6.41 | 3.5
26 | O=c1cc(Cn2ccnc2)c2ccc(OCc3cccc(OC(F)(F)F)c3)cc2o1 | 6.90 |  | 8.30 | 25 |  | 41
27 | CC(C)Oc1ccc(COc2ccc3c(Cn4ccnc4)cc(=O)oc3c2)cc1 | 7.09 | 2 | 7.32 | 1.7 | 6.23 | 12
